Test results from ChEMBL document CHEMBL1128315, “1-(Fluorobenzyl)-4-amino-1H-1,2,3-triazolo[4,5-c]pyridines: synthesis and anticonvulsant activity” (1995).

How the values were obtained:
[1] = system: Rattus norvegicus; assay: Anticonvulsant activity against maximal electroshock-induced seizures in Wistar rats following i.p. administration.; assay type: functional; conditions: ip
Method in brief: (§1)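 Male Charles River Wistar rats; maximal electroshock seizure test. Compounds given as solutions or fine dispersions in water or 0.5% methyl cellulose, micronized if not fully soluble. ED50 is the dose protecting 50% against hind limb extension, calculated by Miller–Tainter. Values with a standard error used four doses, at least 12 rats each. Values without one used three doses, six rats each.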

[2] = system: Rattus norvegicus; assay: Anticonvulsant activity against maximal electroshock-induced seizures in Wistar rats following p.o. administration.; assay type: functional; conditions: po; method in brief: as §1

SMILES | ED50 [1] | ED50 [2]
CNc1nccc2c1nnn2Cc1ccccc1C(F)(F)F.Cl | > 25 mg/kg | –
CNc1nccc2c1nnn2Cc1ccc(F)cc1.Cl | 17 mg/kg | –
Cl.Nc1nccc2c1nnn2Cc1ccccc1 | 8.7 mg/kg | 20 mg/kg
CCN(C)c1nccc2c1nnn2Cc1ccccc1F.Cl | > 25 mg/kg | –
CC(C)Nc1nccc2c1nnn2Cc1ccccc1F.Cl | 14.2 mg/kg | > 25 mg/kg
Cl.Fc1ccccc1Cn1nnc2c(NCC3CC3)nccc21 | 40 mg/kg | –
CNc1nccc2c1nnn2Cc1cc(F)ccc1F.Cl | 5 mg/kg | –
Cl.Nc1nccc2c1nnn2Cc1ccccc1F | 28.4 mg/kg | 11.5 mg/kg
CNc1nccc2c1nnn2Cc1ccccc1.Cl | 6.3 mg/kg | 10 mg/kg
CCNc1nccc2c1nnn2Cc1ccccc1F.Cl | 8 mg/kg | 10 mg/kg
CCCNc1nccc2c1nnn2Cc1ccccc1F.Cl | 14.4 mg/kg | > 25 mg/kg
Cl.Fc1ccccc1Cn1nnc2c(NC3CC3)nccc21 | 5.6 mg/kg | –
CNc1nccc2c1nnn2Cc1cccc(F)c1.Cl | 10 mg/kg | –
CNc1nccc2c1nnn2Cc1ccccc1F.Cl | 4.6 mg/kg | 4.6 mg/kg
Cl.Nc1nccc2c1nnn2Cc1cc(F)ccc1F | 18 mg/kg | –
CNc1ncnc2c1ncn2Cc1ccccc1F [BW-A78U] | 1.7 mg/kg | 2.5 mg/kg
O=C1NC(=O)C(c2ccccc2)(c2ccccc2)N1 [PHENYTOIN] | 10 mg/kg | 20 mg/kg
